Screening results from PubChem BioAssay.
TMEM16A inh = TMEM16A chloride channel inhibitors, primary screen, cell-based, HTS; HEK293 TMEM16A/YFP iodide influx fluorescence, ionomycin; 1.2% of 310,000 active; AID 588511, 2011; Anoctamin-1 (Mus musculus), Q8BHY3; normalized B-score (activity score, 25-100; higher = stronger inhibition) at 10 µM;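 active means ratio plate-corrected score three or more library SD toward inhibition, starting fluorescence score within five deviations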;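 further: score derived from kinetic fluorescence span divided by baseline fluorescence per well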
FID counter = compounds displacing fluorescent DNA intercalator, primary screen, artefact control for HCV NS3 helicase inhibitor project, biochemical, FID fluorescence | DNA fluorescent intercalator displacement | inhibition, % at 7.9 µM | 0.17% of 290,000 active | AID 1845, 2009; in the data active means inhibition above about 37%;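 further: 0% = vehicle and 100% = reference compound; higher means more ethidium bromide displaced from hairpin DNA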
UBC13 polyUb = UBC13 polyubiquitin chain formation inhibitors, primary screen, biochemical, TR-FRET, uHTS. inhibition, % at 20 µM. 0.47% of 330,000 active. AID 485273, 2010; in the data active means inhibition above about 45%, passing the limit was not always enough
Apaf1 inhib = inhibitors of human Apaf-1 apoptosome, primary screen, biochemical, DEVD-Rh110 fluorescence, uHTS | Apoptotic protease-activating factor 1 (Homo sapiens), O14727 | inhibition, % at 20 µM | reconstituted apoptosome caspase-3 activity | 0.71% of 330,000 active; active means inhibition of at least 40% at 20 µM;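 further: plate controls were DMSO wells for no effect and DEVD-CHO caspase inhibitor wells for full effect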
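Material: reconstituted apoptosome with Apaf-1, cytochrome c, caspase-9, procaspase-3, dATP. Technique: Rh110 fluorescence intensity. Buffer or medium: pH 7.5 Hepes buffer with CHAPS, BSA, DTT. Times: 30 min plus 50 min, RT.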
TMEM16A act = TMEM16A chloride channel activators or potentiators, primary screen, cell-based, HTS. HEK293 TMEM16A/YFP-H148Q/I152L, iodide quench fluorescence; hits give low values. Anoctamin-1 (Mus musculus), Q8BHY3. 0.3% of 340,000 active. B-score at 10 µM;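 active means fluorescence-ratio B-score plate-corrected deviation score at least 3 library SD below zero, with starting fluorescence score within 5 deviations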;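 further: channel opened by trigger with iodide after compound preincubation; score built on the fluorescence ratio of max minus min over baseline; more negative score means more quench and so TMEM16A activation or potentiation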
Numbers without * were called inactive; i = inactive; nt = not tested or not shown. An excerpt weighted towards active compounds, which were near 2.4% of everything screened.

SMILES	TMEM16A inh	FID counter	UBC13 polyUb	Apaf1 inhib	TMEM16A act
O=C(OCCNc1nc(-c2ccccc2)nc2ccccc12)c1cccnc1	i	-6	9	-11	i
CCn1c(SCC(=O)NCC2CCCO2)nnc1-c1ccccc1 (configuration not stated)	i	-7	6	-17	i
CCSc1nnc(NC(=O)C(CC)(C(F)(F)F)C(F)(F)F)s1	100*	-4	-2	9	i
CN(c1cccc(NC(=O)c2ccc(N(C)S(=O)(=O)c3ccccc3)cc2)c1)S(C)(=O)=O	100*	-17	-1	3	i
CCN(Cc1ccccc1)C(=O)Cn1c(=O)n(CC(=O)N2CCCCC2)c(=O)c2sccc21	i	-21	-6	3	i
O=C(NCc1ccccc1C(F)(F)F)c1cccc2c1C(=O)c1ccc(N3CCCCC3)cc1S2(=O)=O	nt	nt	-57	-1	i
Cc1cc(=O)n2nc(N3CCCC(C(=O)N4CCOCC4)C3)sc2n1 (configuration not stated)	i	-4	2	-14	-5.5*
COC(=O)Cn1c2ccc(Cl)cc2c2nc(C)sc21	i	-3	0	-12	i
O=S(=O)(NC1CCSc2ccccc21)c1ccc(Cl)nc1 (configuration not stated)	i	-15	6	7	i
CCCN1CCN(C(=S)Nc2ccc3nc(N4CCN(CC)CC4)cc(C)c3c2)CC1	i	50*	-9	12	i
C#CCOCCOCCOCCNc1nc(N2CCN(C(=O)CCCCCCCCCCNC(=O)[C@H]([C@@H](C)CC)n3cc(CCCCN=C(N)N)nn3)CC2)nc(N2CCN(C(=O)CCCCCCCCCCNC(=O)[C@H](CCCCN)n3cc(C[C@@H](C)CC)nn3)CC2)n1	i	nt	122*	55*	nt
CCOC(=O)C(Cc1cc(N)c(Oc2ccc(OC)cc2)c(N)c1)NC(C)=O (configuration not stated)	nt	nt	nt	nt	i
C#CCOCCOCCOCCNc1nc(N2CCN(C(=O)[C@H]([C@@H](C)CC)n3cc(CCCN=C(N)N)nn3)CC2)nc(N2CCN(C(=O)[C@H](CCCCN)n3cc(CC(C)O)nn3)CC2)n1 (some centres not stated)	i	nt	3	-4	i
Nc1ccc(S(=O)(=O)NNC(=O)C(=O)NNc2ccccn2)cc1	i	0	93*	-7	i
O=C(Nc1ccccc1)C1CC(=O)N(C2CCCCC2)C1 (configuration not stated)	i	-6	2	3	-7.7*
COc1ccccc1-c1cc(C(=O)N2CCN(c3ccccc3)CC2)no1	i	-30	6	15	i
COc1ccc(NS(=O)(=O)c2cccc(C(=O)NCC(c3cccs3)N3CCOCC3)c2)cc1 (configuration not stated)	nt	nt	7	2	i
COc1ccc(CN(C)C(=O)[C@H](Cc2ccccc2)NC(=O)c2ccco2)c(OC)c1	nt	nt	-2	-5	i
Cc1ccc(OCCNC(=O)CCNC(=O)c2ccc(Cl)cc2)cc1	nt	nt	5	4	-26*
COCCn1c(-c2ccccc2)csc1=Nc1cccnc1	25*	-26	-2	4	i
COc1ccccc1C(c1nnnn1C1CCCC1)N1CCN2CCCC2C1 (configuration not stated)	i	10	-1	-15	-12*
COc1ccc(S(=O)(=O)N2CCN(C(=O)c3cc4c(s3)CCCC4)CC2)cc1	nt	nt	-5	35	-34*
C/C=C(\C)CN1CCC(Oc2ccc(C(=O)NCc3ccccn3)cc2)CC1	i	0	1	2	i
COc1ccc2nc(SCCOC(=O)Nc3ccc(Cl)cc3)nc(C)c2c1	25*	6	8	-5	i
CCCCNC(=S)Nc1ccc([N+](=O)[O-])cc1	100*	1	-12	-2	i
SMILES	TMEM16A inh	FID counter	UBC13 polyUb	Apaf1 inhib	TMEM16A act
Cc1ccc2c3c(cccc13)-c1ccccc1C2=O	i	-1	30	21	i
CC1(C)Cc2cccc(OCC(=O)NCc3cccs3)c2O1	i	nt	2	-5	i
CS(=O)(=O)N1CCN(c2ccccc2NC(=O)Cc2ccccc2)CC1	i	-20	3	1	i
C[n+]1c(-c2ccccc2)cc2c(=Cc3ccccc3)c3ccccc3n21	nt	nt	nt	nt	-10*
COc1ccc(OC)c(S(=O)(=O)N2CCC(C(=O)NCc3ccccn3)CC2)c1	i	-9	-3	0	i
CCc1ccc(-c2cc(C)no2)cc1S(=O)(=O)N1CCC(C)CC1	25*	-42	-6	18	i
CCCCC(=O)N1CCN(c2nc3ccc(Cl)cc3s2)CC1	25*	-43	1	4	i
CCOC(=O)N=Nc1c2ccccc2c2nc3no[nH]c3nc12	nt	3	-177	88*	i
Cc1cnc(NC(=O)c2cccc(S(=O)(=O)N3CC(C)OC(C)C3)c2)s1 (configuration not stated)	i	-15	6	-18	i
COc1ccc2ccccc2c1-c1sc(Nc2ccccc2)n[n+]1-c1ccc(F)cc1	100*	19	36	33	i
O=S(=O)(Nc1ncnc2sc3c(c12)CCC3)c1ccc2ccccc2c1	100*	-32	-4	15	i
O=C(Nc1ccc2c(c1)OCO2)[C@@H]1[C@@H]2C(=O)N(C3CCCCC3)C(=O)[C@@H]2C2c3ccccc3C=CN21 (some centres not stated)	i	-6	-5	42*	nt
COc1ccccc1OCCSc1nc2ccc([N+](=O)[O-])cc2s1	100*	-3	-4	17	i
C#CCOCCOCCOCCNc1nc(N2CCN(C(=O)[C@H]([C@@H](C)CC)n3cc([C@@H](N)CC(C)C)nn3)CC2)nc(N2CCN(C(=O)[C@H](Cc3ccc(O)cc3)n3cc([C@@H](N)CC(C)C)nn3)CC2)n1	i	34	33	-5	nt
CN(c1ccccc1)S(=O)(=O)c1ccc(NC(=O)c2ccc(-c3ccccc3)cc2)cc1	i	2	28	-19	i
O=C(NCC1CCCO1)C1CCN(C2CCN(C(=O)CC3CCCC3)CC2)CC1 (configuration not stated)	i	1	6	2	-6.6*
COc1ccc(C(=O)C2CCCN(C/C=C/c3ccccc3OC)C2)c(OC)c1 (configuration not stated)	i	20	5	13	-5.1*
CN(c1ccccc1)S(=O)(=O)c1cccc(C(=O)NNC(=O)c2ccccc2)c1	25*	-3	0	0	i
CCCNS(=O)(=O)c1ccc(OC)c(Cl)c1Cl	i	-4	9	-5	i
O=C(/C=C/c1ccc(Cl)cc1Cl)NCCSCc1ccccc1	100*	-14	0	19	i
O=C1OC[C@H](Cc2ccc3c(c2)OCO3)/C1=C\c1ccc2c(c1)OCO2	25*	nt	10	-8	i
CN(C)c1nc(N)ncc1-c1ccc(Oc2ccccc2)cc1	i	0	32	6	i
C#CCOCCOCCOCCNc1nc(N2CCN(C(=O)C(Cc3cc4ccccc4[nH]3)n3cc(C(N)Cc4ccc(O)cc4)nn3)CC2)nc(N2CCN(C(=O)C(CCC(=O)O)n3cc(C(N)C(C)CC)nn3)CC2)n1 (configuration not stated)	i	nt	10	11	i
Cc1cnc(C(=O)OCC(=O)c2cc(C)n(C)c2C)cn1	i	-2	3	-2	i
